Test results published in ChEMBL document CHEMBL5661979, “Pharmacological inhibition of BMK1 suppresses tumor growth through promyelocytic leukemia protein” (Cancer Cell, 2010).

What was measured:
[1] = biological target: T1, Phosphatidylinositol 5-phosphate 4-kinase type-2 alpha (Homo sapiens) (UniProt P48426); assay: Inhibition of PIP5K2A LIP1 site in human HeLa cells lysate at 10 uM pre incubated for 15 mins followed by ADP acyl phosphate probe addition and measured after 10 mins by LC-MS/MS analysis relative to control; assay type: subcellular; details: time 25.0 min
T1 sequence (whole entry): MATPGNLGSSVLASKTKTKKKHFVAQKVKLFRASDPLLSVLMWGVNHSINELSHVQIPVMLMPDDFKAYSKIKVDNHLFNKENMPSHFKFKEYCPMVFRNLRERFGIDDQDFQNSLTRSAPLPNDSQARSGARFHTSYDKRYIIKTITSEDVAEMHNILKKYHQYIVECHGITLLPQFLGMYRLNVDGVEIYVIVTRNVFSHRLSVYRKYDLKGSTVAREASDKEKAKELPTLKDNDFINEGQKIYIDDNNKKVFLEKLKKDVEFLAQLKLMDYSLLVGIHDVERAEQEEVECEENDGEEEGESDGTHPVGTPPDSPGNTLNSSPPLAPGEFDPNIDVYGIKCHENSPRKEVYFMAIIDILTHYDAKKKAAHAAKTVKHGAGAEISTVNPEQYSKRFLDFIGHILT

[2] = biological target: Serine/threonine-protein kinase greatwall (Homo sapiens, UniProt Q96GX5); assay: Inhibition of MASTL in human HeLa cells lysate pre incubated for 15 mins followed by ATP acyl phosphate probe addition and measured after 10 mins by LC-MS/MS analysis; assay type: subcellular
Sequence of Serine/threonine-protein kinase greatwall (Q96GX5 whole entry): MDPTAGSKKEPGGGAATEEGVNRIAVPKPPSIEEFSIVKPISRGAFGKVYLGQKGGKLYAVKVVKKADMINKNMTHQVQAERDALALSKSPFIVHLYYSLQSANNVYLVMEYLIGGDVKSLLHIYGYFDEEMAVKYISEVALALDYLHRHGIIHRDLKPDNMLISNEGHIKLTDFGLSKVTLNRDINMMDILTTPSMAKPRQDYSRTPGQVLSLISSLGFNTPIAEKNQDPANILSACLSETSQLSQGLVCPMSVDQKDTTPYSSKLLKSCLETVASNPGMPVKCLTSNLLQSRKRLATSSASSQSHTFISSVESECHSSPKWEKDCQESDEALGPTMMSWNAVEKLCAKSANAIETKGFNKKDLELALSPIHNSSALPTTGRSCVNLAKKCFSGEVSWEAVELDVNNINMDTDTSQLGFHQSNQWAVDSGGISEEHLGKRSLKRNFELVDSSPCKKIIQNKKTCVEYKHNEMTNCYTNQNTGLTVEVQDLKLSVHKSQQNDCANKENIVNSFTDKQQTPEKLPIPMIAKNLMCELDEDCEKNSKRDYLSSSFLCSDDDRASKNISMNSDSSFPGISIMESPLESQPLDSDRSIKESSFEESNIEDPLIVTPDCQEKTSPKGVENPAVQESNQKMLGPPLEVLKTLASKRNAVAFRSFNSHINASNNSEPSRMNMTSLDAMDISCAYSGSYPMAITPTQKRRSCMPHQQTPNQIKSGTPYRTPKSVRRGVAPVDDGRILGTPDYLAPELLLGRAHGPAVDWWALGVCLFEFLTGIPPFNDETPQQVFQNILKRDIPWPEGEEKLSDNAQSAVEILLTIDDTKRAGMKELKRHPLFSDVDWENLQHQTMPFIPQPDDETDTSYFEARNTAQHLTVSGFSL

[3] = biological target: T2, Serine/threonine-protein kinase D3 (Homo sapiens) (UniProt O94806); assay: Inhibition of PKD3 in human HeLa cells lysate at 50 uM pre incubated for 15 mins followed by ADP acyl phosphate probe addition and measured after 10 mins by LC-MS/MS analysis relative to control; assay type: subcellular; details: time 25.0 min
T2 sequence (whole entry): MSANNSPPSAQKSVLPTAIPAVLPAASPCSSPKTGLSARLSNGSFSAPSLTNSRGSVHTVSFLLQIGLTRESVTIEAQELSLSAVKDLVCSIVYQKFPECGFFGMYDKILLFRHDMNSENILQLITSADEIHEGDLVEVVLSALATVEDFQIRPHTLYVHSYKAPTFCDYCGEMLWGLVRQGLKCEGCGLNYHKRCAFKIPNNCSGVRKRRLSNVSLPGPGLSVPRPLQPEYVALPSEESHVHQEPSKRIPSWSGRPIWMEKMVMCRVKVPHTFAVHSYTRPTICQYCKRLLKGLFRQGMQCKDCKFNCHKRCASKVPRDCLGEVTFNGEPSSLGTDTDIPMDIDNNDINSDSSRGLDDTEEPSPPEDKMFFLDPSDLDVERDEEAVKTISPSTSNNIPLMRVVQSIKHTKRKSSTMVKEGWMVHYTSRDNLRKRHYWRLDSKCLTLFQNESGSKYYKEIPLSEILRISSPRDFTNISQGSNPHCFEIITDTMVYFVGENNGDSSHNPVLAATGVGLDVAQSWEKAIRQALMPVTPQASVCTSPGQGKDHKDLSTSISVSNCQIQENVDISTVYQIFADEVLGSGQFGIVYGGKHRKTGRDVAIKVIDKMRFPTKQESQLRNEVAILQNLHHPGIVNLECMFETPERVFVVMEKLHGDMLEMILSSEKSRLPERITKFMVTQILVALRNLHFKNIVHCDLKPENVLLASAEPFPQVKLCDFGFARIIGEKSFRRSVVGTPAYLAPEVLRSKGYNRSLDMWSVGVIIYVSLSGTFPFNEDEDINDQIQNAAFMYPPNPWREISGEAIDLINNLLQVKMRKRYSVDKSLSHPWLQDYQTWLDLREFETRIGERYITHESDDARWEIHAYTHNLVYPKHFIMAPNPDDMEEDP

[4] = biological target: Phosphatidylinositol 4-phosphate 3-kinase C2 domain-containing subunit beta (Homo sapiens, UniProt O00750); assay: Inhibition of PIK3C2B in human HeLa cells lysate at 50 uM pre incubated for 15 mins followed by ATP acyl phosphate probe addition and measured after 10 mins by LC-MS/MS analysis relative to control; assay type: subcellular; details: time 25.0 min
[5] = biological target: c-Jun N-terminal kinase, JNK (Homo sapiens, UniProt P45983+P53779+P45984); assay: Inhibition of JNK1/JNK2/JNK3 in human HeLa cells lysate pre incubated for 15 mins followed by ATP acyl phosphate probe addition and measured after 10 mins by LC-MS/MS analysis; assay type: subcellular
[6] = biological target: Cyclin-dependent kinase 2 (Homo sapiens, UniProt P24941); assay: Inhibition of CDK2 in human HeLa cells lysate at 10 uM pre incubated for 15 mins followed by ADP acyl phosphate probe addition and measured after 10 mins by LC-MS/MS analysis relative to control; assay type: subcellular; details: time 25.0 min
Summary of the method: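 KiNativ profiling in HeLa lysate (5 mg/mL total protein). Lysate incubated 15 min with inhibitor at 50, 10, 2, 0.8 or 0 μM. ATP or ADP acylphosphate probe then added (5 μM final) and reacted 10 min. Reaction stopped with urea and analysed by targeted MS, using up to four fragment ions per kinase peptide-probe conjugate. % inhibition taken against untreated lysate. Run in duplicate.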

[7] = Inhibition of PCTAIRE2/ICK in human HeLa cells lysate at 50 uM pre incubated for 15 mins followed by ADP acyl phosphate probe addition and measured after 10 mins by LC-MS/MS analysis relative to control; details: 25 min, condition cancer
[8] = biological target: Mitogen-activated protein kinase kinase kinase 1 (Homo sapiens, UniProt Q13233); assay: Inhibition of MAP3K1 in human HeLa cells lysate pre incubated for 15 mins followed by ADP acyl phosphate probe addition and measured after 10 mins by LC-MS/MS analysis; assay type: subcellular
Sequence of Mitogen-activated protein kinase kinase kinase 1 (Q13233 whole entry): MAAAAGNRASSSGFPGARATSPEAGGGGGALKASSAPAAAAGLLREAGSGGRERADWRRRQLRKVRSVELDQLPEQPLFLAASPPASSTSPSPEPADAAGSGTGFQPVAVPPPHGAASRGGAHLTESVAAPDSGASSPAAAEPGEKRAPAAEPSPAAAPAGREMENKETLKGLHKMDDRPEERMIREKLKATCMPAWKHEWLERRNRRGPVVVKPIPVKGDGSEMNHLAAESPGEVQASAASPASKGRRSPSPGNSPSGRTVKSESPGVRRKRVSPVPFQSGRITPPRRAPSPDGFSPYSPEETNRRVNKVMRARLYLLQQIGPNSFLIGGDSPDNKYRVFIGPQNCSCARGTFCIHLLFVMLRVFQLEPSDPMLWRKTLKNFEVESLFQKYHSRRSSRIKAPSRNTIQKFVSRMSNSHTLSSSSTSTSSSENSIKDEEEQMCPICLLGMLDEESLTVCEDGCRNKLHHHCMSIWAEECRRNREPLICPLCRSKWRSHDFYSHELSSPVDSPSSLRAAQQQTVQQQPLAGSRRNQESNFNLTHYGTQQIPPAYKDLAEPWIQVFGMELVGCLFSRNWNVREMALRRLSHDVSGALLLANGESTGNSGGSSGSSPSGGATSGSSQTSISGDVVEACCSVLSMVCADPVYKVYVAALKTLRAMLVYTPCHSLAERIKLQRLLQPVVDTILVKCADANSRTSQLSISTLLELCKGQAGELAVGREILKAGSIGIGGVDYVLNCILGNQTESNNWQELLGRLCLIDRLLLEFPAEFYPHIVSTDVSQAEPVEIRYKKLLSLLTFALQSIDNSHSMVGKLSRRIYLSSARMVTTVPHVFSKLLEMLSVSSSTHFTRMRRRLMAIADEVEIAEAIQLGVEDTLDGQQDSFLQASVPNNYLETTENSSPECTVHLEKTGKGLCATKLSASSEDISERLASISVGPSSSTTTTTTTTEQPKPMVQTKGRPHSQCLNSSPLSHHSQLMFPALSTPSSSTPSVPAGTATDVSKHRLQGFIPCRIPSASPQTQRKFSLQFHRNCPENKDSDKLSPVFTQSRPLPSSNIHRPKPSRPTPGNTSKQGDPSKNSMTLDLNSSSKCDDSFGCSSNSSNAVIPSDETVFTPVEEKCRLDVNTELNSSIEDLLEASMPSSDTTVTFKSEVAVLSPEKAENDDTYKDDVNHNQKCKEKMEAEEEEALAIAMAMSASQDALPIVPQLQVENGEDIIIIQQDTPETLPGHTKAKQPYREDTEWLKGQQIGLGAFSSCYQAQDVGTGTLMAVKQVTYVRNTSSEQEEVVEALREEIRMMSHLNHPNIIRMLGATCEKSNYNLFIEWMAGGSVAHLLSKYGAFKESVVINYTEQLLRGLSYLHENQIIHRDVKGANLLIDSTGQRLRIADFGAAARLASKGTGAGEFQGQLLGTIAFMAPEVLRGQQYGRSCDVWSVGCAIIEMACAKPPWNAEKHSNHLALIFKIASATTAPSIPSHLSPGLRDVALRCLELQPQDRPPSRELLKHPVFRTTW

Wee1-like protein kinase = Wee1-like protein kinase (Homo sapiens, UniProt P30291); assay: Inhibition of Wee1 in human HeLa cells lysate pre incubated for 15 mins followed by ATP acyl phosphate probe addition and measured after 10 mins by LC-MS/MS analysis; assay type: subcellular
Sequence of Wee1-like protein kinase (P30291 whole entry, the tested form may be a part): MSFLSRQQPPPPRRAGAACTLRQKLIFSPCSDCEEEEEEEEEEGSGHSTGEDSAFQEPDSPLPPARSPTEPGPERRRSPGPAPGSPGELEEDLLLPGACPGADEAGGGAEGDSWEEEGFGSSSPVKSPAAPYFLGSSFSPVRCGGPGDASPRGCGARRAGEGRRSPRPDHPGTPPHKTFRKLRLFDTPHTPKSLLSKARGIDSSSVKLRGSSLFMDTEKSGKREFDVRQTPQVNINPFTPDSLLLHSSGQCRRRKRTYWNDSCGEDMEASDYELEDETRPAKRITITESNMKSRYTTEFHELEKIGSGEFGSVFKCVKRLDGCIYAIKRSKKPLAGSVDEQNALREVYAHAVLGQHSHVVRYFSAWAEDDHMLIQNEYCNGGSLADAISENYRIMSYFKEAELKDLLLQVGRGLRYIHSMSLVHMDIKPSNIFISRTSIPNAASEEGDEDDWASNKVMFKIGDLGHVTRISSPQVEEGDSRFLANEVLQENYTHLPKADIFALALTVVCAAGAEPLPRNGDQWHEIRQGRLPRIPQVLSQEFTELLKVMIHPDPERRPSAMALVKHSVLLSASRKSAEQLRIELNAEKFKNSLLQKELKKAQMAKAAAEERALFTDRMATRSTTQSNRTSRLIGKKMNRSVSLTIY

[9] = biological target: Ribosomal protein S6 kinase alpha-3 (Homo sapiens, UniProt P51812); assay: Inhibition of RSK2 domain 2 in human HeLa cells lysate pre incubated for 15 mins followed by ATP acyl phosphate probe addition and measured after 10 mins by LC-MS/MS analysis; assay type: subcellular
Sequence of Ribosomal protein S6 kinase alpha-3 (P51812 whole entry, the tested form may be a part): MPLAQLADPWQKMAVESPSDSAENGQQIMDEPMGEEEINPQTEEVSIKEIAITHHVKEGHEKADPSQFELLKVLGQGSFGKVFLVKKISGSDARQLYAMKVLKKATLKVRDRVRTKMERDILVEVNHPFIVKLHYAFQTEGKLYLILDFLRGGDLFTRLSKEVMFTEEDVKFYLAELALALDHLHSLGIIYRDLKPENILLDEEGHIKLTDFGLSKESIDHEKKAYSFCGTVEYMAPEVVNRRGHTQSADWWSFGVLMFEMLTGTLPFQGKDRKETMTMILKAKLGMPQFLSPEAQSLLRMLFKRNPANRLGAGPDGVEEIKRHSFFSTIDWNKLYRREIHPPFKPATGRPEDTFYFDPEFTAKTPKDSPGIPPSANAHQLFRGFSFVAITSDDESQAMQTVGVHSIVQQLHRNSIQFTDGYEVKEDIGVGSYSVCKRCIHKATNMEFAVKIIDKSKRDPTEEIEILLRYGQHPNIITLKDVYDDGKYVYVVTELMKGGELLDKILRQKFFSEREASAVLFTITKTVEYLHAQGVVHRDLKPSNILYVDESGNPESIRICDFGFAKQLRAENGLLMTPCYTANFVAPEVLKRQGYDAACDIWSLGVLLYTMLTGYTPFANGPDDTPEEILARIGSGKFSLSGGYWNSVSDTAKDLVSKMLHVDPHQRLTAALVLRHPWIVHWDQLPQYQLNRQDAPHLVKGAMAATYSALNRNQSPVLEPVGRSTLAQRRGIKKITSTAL

[10] = biological target: Serine/threonine-protein kinase tousled-like 2 (Homo sapiens, UniProt Q86UE8); assay: Inhibition of TLK2 in human HeLa cells lysate at 2 uM pre incubated for 15 mins followed by ADP acyl phosphate probe addition and measured after 10 mins by LC-MS/MS analysis relative to control; assay type: subcellular; details: time 25.0 min
Sequence of Serine/threonine-protein kinase tousled-like 2 (Q86UE8 whole entry, looked up): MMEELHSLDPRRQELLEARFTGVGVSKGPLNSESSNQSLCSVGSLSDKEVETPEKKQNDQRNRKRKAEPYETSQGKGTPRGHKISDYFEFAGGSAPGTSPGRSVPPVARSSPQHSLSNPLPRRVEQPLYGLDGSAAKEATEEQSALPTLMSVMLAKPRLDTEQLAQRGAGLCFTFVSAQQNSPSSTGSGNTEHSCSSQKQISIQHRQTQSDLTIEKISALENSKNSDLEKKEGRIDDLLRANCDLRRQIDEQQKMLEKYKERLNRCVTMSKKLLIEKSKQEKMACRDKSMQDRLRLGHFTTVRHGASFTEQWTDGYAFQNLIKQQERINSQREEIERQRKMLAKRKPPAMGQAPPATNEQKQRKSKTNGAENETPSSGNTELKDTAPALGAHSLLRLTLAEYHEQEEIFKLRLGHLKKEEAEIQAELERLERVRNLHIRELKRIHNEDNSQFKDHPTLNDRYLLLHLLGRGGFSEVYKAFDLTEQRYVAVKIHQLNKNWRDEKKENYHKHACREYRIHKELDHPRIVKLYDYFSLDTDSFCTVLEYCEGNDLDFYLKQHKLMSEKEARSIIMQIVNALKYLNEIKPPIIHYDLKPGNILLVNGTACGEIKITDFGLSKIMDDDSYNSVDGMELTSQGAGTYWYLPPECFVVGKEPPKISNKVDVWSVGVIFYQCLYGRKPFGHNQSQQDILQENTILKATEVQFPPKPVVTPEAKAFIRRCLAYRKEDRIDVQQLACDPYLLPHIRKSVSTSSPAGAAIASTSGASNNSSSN

With `CCOc1cc(N2CCC(O)CC2)ccc1Nc1ncc2c(n1)N(C)c1ccccc1C(=O)N2C` the inhibition [1] was 5%, the IC50 [2] was > 50 µM and the inhibition [3] was -0.5%. The inhibition [4] was 46.3%, the IC50 [5] was > 50 µM and the inhibition [6] was -3.8%. For the same compound, the inhibition at 50 µM [7] was 4.1%, the IC50 [8] was > 50 µM and the IC50 (Wee1-like protein kinase) was > 50 µM. The IC50 [9] was 49 µM and the inhibition [10] was 7.3%.
